Screening results from PubChem BioAssay.
SR-BI uptake up: enhances SR-BI lipid uptake from DiI-HDL. CHO ldlA[mSR-BI] cells, DiI-HDL uptake fluorescence, 3 h; 100 = double the neutral-control signal. activation, % at 12.5 µM. hit rate 0.096% among 320,000;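 active = mean replicate activation of at least 60% and every replicate at or above 60%; inconclusive = mean or all-replicate condition met, but not both; inactive = mean below 60% and not all replicates reaching 60%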;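 note: 0% = median plate neutral-control signal and 100% = twice that signal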
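Material: SR-BI-overexpressing, LDLR-lacking CHO cells; schedule: compound exposure 3 h, 37 °C; reagent: DiI-labelled HDL at 10 µg/mL final; technique: bottom-read fluorescence, 550/595 nm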
SR-BI HDL uptake: mouse SR-BI HDL lipid transfer inhibition; Q61009; inhibition, % at 12.5 µM; ldlA[mSR-BI] CHO cells, DiI-HDL uptake fluorescence, 3 h; hit rate 0.96% among 320,000;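 active = mean replicate inhibition of at least 70% and a set share of replicates each scoring 70 or more; inconclusive = meets just one of the two criteria; inactive = fails both criteria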;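 note: 0% = median of neutral control wells and 100% = median of positive control wells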
Target sequence (Q61009 whole entry, looked up): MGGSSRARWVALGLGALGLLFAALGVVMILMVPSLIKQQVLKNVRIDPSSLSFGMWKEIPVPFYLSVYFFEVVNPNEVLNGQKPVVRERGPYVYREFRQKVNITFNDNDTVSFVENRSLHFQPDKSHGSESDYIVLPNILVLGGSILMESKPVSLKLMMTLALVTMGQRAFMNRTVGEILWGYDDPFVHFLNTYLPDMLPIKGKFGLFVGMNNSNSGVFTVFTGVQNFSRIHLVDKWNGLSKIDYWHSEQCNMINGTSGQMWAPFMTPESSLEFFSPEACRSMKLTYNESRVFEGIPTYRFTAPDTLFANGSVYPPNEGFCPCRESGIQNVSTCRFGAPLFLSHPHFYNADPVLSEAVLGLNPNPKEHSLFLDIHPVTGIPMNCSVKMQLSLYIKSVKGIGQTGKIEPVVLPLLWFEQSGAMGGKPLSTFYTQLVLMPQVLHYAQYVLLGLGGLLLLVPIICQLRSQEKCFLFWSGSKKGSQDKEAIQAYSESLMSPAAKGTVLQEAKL
dFosB act-1: enhances mouse delta FosB homodimer DNA binding; P13346; hit rate 0.99% among 340,000; purified delta FosB, TAMRA-CDK5 oligo fluorescence polarization; percent of positive-control signal above neutral wells; activation, % at 25 µM;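 active = mean activation above about 17%, with every replicate also reaching it, limit read from the data, passing the limit was not always enough; inconclusive = only one of the two conditions met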
CDK5 p35 inh: CDK5/p35 (human) kinase inhibition | Q00535+Q15078 | Recombinant CDK5/p35, ADP-Glo luminescence, 60 min | inhibition, % at 10 µM | hit rate 0.01% among 330,000 | AID 488839;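 active = highest replicate inhibition of at least 50% and at least 75% of replicates reaching 50%; inconclusive = only one of the two criteria met; inactive = both criteria failed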;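 note: plate controls were DMSO neutral control for no effect and GW8510 at 10 µM for full effect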
dFosB act-2: activators of mouse delta FosB homodimer DNA binding; activation, % at 24.9 µM; AID 588690; 2,400 tested, under 10 active; shares compounds with dFosB act-1; purified delta FosB, TAMRA-CDK5 oligo fluorescence polarization; normalised: neutral wells 0, positive control 100;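 active = highest replicate activation at or above 34% and every replicate reaching that threshold; inconclusive = meets only one of the two criteria; inactive = meets neither criterion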;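 note: higher polarization means more probe DNA bound by delta FosB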
Active calls of the source: *; ? = inconclusive; . = no result given. Rows were chosen to be rich in hits. Some 2% of all compounds tested hit in one or more screens of this group.

SMILES	SR-BI uptake up	SR-BI HDL uptake	dFosB act-1	CDK5 p35 inh	dFosB act-2
CCOc1ccc(-n2cc(C(=O)Nc3cccc(Cl)c3)c3cc(OC)c(OC)cc3c2=O)cc1	-28.0	28.0	29.3*	0.7	7.3
COc1ccc(S(=O)(=O)NNC(=O)C2COc3ccccc3O2)cc1[N+](=O)[O-] (stereo not drawn)	13.7	-13.7	6.7	0.6	.
N=C1C(c2nc3ccccc3s2)=C(O)CN1NC(=O)c1ccccc1[N+](=O)[O-]	5.4	-5.4	13.0	-0.6	.
CCc1nn(CC(=O)NCCCN(CC)Cc2ccccc2)c(=O)c2cc3sccc3n12	-34.3	34.3	-3.3	-1.5	.
Cc1nnc(N2CCCC(C(=O)NCc3ccccc3F)C2)c2nn(-c3ccccc3)c(C)c12 (stereo not drawn)	-0.7	0.7	-4.2	-2.9	.
CN(C)CCCN(C(=O)c1ccc(C(=O)c2ccccc2)cc1)c1nc2ccc(F)cc2s1	-9.9	9.9	30.0*	-0.5	-0.3
O=C(Cn1cnc2c(nnn2Cc2ccccc2)c1=O)Nc1ccc2c(c1)OCCO2	-8.3	8.3	29.7*	4.0	-0.2
COc1ccc2oc(C(=O)OCC(=O)Nc3cc(S(=O)(=O)N4CCOCC4)ccc3C)c(C)c2c1	-43.5	43.5	38.0*	0.4	3.1
c1ccc(CSc2nnc(-c3c[nH]c4ccccc34)o2)cc1	12.5	-12.6	20.0*	0.4	6.0
Cc1c(C(=O)Nc2ccc(F)cc2)cn2c(nc3ccccc32)c1C#N	-0.8	0.8	33.5*	1.1	-0.7
O=C(Nc1ccc(S(=O)(=O)Nc2cnc3ccccc3n2)cc1)c1cccc(OC(F)F)c1	.	.	56.9*	1.2	1.3
Cc1nc2cc(NC(=O)c3cccc(S(C)(=O)=O)c3)ccc2o1	-7.2	7.2	-4.5	-0.7	.
CC(=O)Nc1ccc(NC(=O)c2ccc(NS(=O)(=O)c3cc(C(C)(C)C)cc(C)c3C)cc2)cc1	18.2	-18.2	53.9*	1.3	9.1
COc1ccc(OCC(=O)Nc2nc3cc4c(cc3s2)OCCO4)cc1	4.6	-4.6	47.0*	-0.4	0.1
Cc1cc(NS(=O)(=O)c2ccc(NC(=O)c3cc(-c4cccnc4)nc4ccc(Cl)cc34)cc2)no1	-7.4	7.4	-4.2	1.0	.
CC1(c2nnc(-c3cccc(Cl)c3)o2)CC(c2ccccc2)=NO1 (stereo not drawn)	0.8	-0.8	3.7	-1.6	.
COc1ccc(-c2c(C)nn3c(NC4CCCC4)cc(C)nc23)cc1OC	-4.2	4.2	-3.0	0.3	.
COc1ccc(CCNC(=O)c2ccc(CNS(=O)(=O)c3ccc(C(C)(C)C)cc3)cc2)cc1OC	-65.2	65.2	0.5	1.2	.
O=C(Cc1c(Cl)cccc1Cl)NCCc1ccc(Cl)cc1	4.8	-4.8	20.1*	0.1	0.4
CC(C)(C)NC(=O)C[C@H]1C[C@H](C(=O)N2CCOCC2)[C@@]2(C)c3[nH]c4ccc(Cl)cc4c3CCN2C1=O	-6.5	6.5	-7.2	0.7	.
Cn1c(=O)c2c(ncn2CC(=O)Nc2nc(-c3ccc(F)c(F)c3)cs2)n(C)c1=O	-16.9	16.9	32.3*	0.4	8.9
Cc1nc(COc2ccc(C(=O)NCc3ccccc3CN3CCCCC3)cc2)cs1	-38.8	38.8	-3.4	0.2	.
O=C(COC(=O)c1nn(-c2ccccc2C(F)(F)F)cc1O)c1ccc(OC(F)F)cc1	0.7	-0.7	9.0	-0.2	.
Cc1ccc(-c2onc3ccc(C(=O)/C=C/N(C)C)cc23)cc1	-29.5	29.5	-12.9	0.9	.
CCOC(=O)c1ccc(S(=O)(=O)NNC(=O)COc2ccc(C)cc2)cc1	27.1	-27.1	60.6*	-0.1	4.0
SMILES	SR-BI uptake up	SR-BI HDL uptake	dFosB act-1	CDK5 p35 inh	dFosB act-2
Cc1ccc(C)c(NC(=O)CCC(=O)NNS(=O)(=O)c2ccc(Cl)cc2)c1	0.2	-0.2	23.4*	-2.6	-1.4
O=C(COC(=O)c1cc(Cl)ccc1O)NC(=O)NCc1ccccc1	6.7	-6.7	24.1*	0.4	5.8
Cc1ccc(/C=N/NC(=O)c2ccc(-n3cnnn3)cc2)cc1	-13.1	13.1	3.5	0.0	.
COc1ccc2oc(C(=O)OCC(=O)Nc3ccc(NC(C)=O)cc3)c(C)c2c1	-30.0	30.1	35.7*	0.4	-8.1
Cc1cc(C)c(S(=O)(=O)N2CCc3ccccc32)c(C)c1	0.2	-0.2	26.8*	0.7	1.9
O=C(c1cc2ccccc2o1)N1CCN(S(=O)(=O)c2ccc(F)c(F)c2F)CC1	6.8	-6.8	33.2*	-1.0	-1.1
CSc1cccc(NC(=O)c2cc(S(=O)(=O)N3CCc4ccccc43)cn2C)c1	-67.1	67.1	-9.1	0.7	.
O=C(CNCc1ccc(F)cc1)Nc1cc(S(=O)(=O)N2CCOCC2)ccc1Cl	-23.8	23.8	-11.3	-2.1	.
O=C(CCC(=O)NNC(=O)COc1ccc(Br)cc1Br)NCc1ccccc1	4.8	-4.8	33.6*	1.2	3.0
CS(=O)(=O)N(CC(=O)Nc1c(F)cccc1F)c1ccc(C23CC4CC(CC(C4)C2)C3)cc1	2.6	-2.6	53.5*	-2.9	-5.5
CCOc1ccc(CNC(=O)C2CCN(c3nnc(C)c4c(C)n(-c5ccc(C)cc5)nc34)CC2)cc1	-33.8	33.9	78.2*	0.1	-10.6
O=C(CSc1nnc(SCc2ccc(Cl)cc2)s1)N/N=C/c1c[nH]c2ccccc12	.	.	37.8*	-1.5	4.6
CCOC(=O)Nc1sc(C)c(C)c1C(=O)OCC	-7.7	7.7	-0.9	-1.4	.
CC(=O)c1ccc(N2CCN(C(=O)/C=C/c3ccc(S(=O)(=O)N4CCOCC4)cc3)CC2)cc1	-38.5	38.5	-3.4	0.9	.
COc1ccc2nc(NC(=O)CS(=O)(=O)Cc3ccccc3)sc2c1	11.5	-11.5	74.3*	-0.8	-1.8
N#Cc1ccccc1Sc1ccccc1C(=O)NCC(c1ccco1)N1CCCC1 (stereo not drawn)	14.6	-14.6	-2.3	-8.6	.
Cc1ccc(S(=O)(=O)c2cnc(-c3ccccc3)nc2N2CCCCC2)cc1	-57.4	57.4	-11.0	-0.7	.
CC(C)(C)c1ccc(C(=O)NNC(=O)c2ccccc2Br)cc1	3.7	-3.7	-1.5	-0.6	.
O=C(N/N=C/c1ccncc1)/C(=C/c1ccccc1)NC(=O)c1ccccc1	21.9	-21.9	-5.8	1.8	.
O=C(OCC(=O)N1CCN(c2ccccc2)CC1)c1ccccc1NCCO	-24.2	24.2	-2.1	-2.3	.
COC(=O)C1CCN(C(=O)COC(=O)/C=C/c2ccc(O)c(OC)c2)CC1	-4.8	4.8	-9.8	-1.3	.
O=C(O)CC(c1ccccc1)N1C(=O)c2cccc([N+](=O)[O-])c2C1=O (stereo not drawn)	2.8	-2.8	3.2	0.3	.
COc1cccc(C2CC(c3ccccc3)=NN2S(=O)(=O)c2ccc(C)cc2)c1OC (stereo not drawn)	33.5	-33.5	38.9*	-0.9	0.8
O=C(Nc1ccc(NC(=O)c2cccc([N+](=O)[O-])c2)cc1)c1cccc([N+](=O)[O-])c1	-38.9	39.0	2.3	0.9	.
CCOc1ccc(Br)cc1S(=O)(=O)NC1=NCCCCC1	16.9	-16.9	1.0	0.9	.
